≈ marks a conversion by molar mass, not a printed value.
Test system: Mycobacterium tuberculosis
Assay: Antimycobacterial activity against rifampicin and isoniazid-resistant Mycobacterium tuberculosis 43 assessed as growth inhibition
Type: functional
Method in brief: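 MDR strain 43, resistant to rifampicin and isoniazid, was a clinical isolate from an HIV-negative Bulgarian adult with pulmonary TB. Tested by the Canetti proportion method on Löwenstein–Jensen medium, with compound in DMSO added before coagulation. Colonies were compared with drug-free control as percent inhibition. MIC is the lowest concentration giving complete inhibition (0% growth).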

SMILES	MIC
CC1(C)[C@@H]2CC[C@@]1([C@@H](O)CN1CCCCC1)C(=O)C2	18.9 µM (≈ 5.02 µg/mL)
CC1(C)[C@@H]2CC[C@@]1([C@@H](O)CN1CCOCC1)C(=O)C2	> 18.7 µM
CC1(C)[C@@H]2CC[C@@]1([C@H](O)CN1CCN(c3ccc(Cl)cc3)CC1)C(=O)C2	0.27 µM (≈ 0.102 µg/mL)
CC1(C)[C@@H]2CC[C@@]1([C@H](O)CN1CCN(c3ccc(F)cc3)CC1)C(=O)C2	0.55 µM (≈ 0.198 µg/mL)
CC1(C)[C@@H]2CC[C@@]1([C@@H](O)CN1CCN(c3ccc(F)cc3)CC1)C(=O)C2	0.55 µM (≈ 0.198 µg/mL)
CC1CCN(C[C@@H](O)[C@]23CC[C@H](CC2=O)C3(C)C)CC1	0.72 µM (≈ 0.201 µg/mL)

— ChEMBL document CHEMBL3259774, “Antimycobacterial activity of chiral aminoalcohols with camphane scaffold” (Eur J Med Chem, 2014)
